In ChEMBL document CHEMBL4024799, “Synthesis and Biological Characterization of Aryl Uracil Inhibitors of Hepatitis C Virus NS5B Polymerase: Discovery of ABT-072, a trans-Stilbene Analog with Good Oral Bioavailability” (J Med Chem, 2018):
Converted amounts (≈) assume the structure as drawn.

How the values were obtained:
[1] = tested on: Hepatitis C virus; assay: Antiviral activity against HCV genotype 1b Con1 infected in human HuH7 cells harboring HCV subgenomic bicistronic replicon after 3 days by luciferase reporter gene assay; assay type: functional, cell-based, Hepacivirus hominis; details: genotype 1b Con1, Huh-7, 72 h
How it was run: (§1)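 Subgenomic genotype 1a (H77) or 1b (Con1) replicons carrying firefly luciferase, transfected into Huh-7 cells. Replication inhibition was read as luciferase level in cell lysate on a luminometer and reported as EC50. Runs were done without human plasma or with 40% human plasma added, to assess inhibitor–protein binding.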

[2] = Stability in rat liver microsomes assessed as parent compound remaining after 30 mins; assay type: ADME, microsome; details: read-out: Stability
How it was run: (§2)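 Compound incubated 30 min with human or rat liver microsomes; percent of parent compound remaining reported.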

[3] = Aqueous solubility of the compound at pH 7.2; assay type: physicochemical; details: buffer
[4] = Inhibition of HCV genotype 1a H77 NS5B RNA dependent RNA polymerase assessed as reduction in [3H]UTP incorporation in to RNA preincubated for 15 mins followed by [3H]UTP addition measured after 3 hrs by microbeta scintillation counting method; parameters: species or system Hepatitis C virus (isolate H77)
How it was run: (§3)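 NS5B polymerase from genotype 1a (H77) or 1b (BK); formation of RNA product measured as 3H-UTP incorporation by scintillation counting; IC50 calculated with a standard IC50 equation.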

[5] = Passive permeability of the compound by PAMPA; assay type: physicochemical; details: read-out: permeability
[6] = Inhibition of HCV genotype 1b BK NS5B RNA dependent RNA polymerase assessed as reduction in [3H]UTP incorporation in to RNA preincubated for 15 mins followed by [3H]UTP addition measured after 3 hrs by microbeta scintillation counting method; parameters: species or system Hepatitis C virus (isolate BK); how it was run: as §3
[7] = Stability in human liver microsomes assessed as parent compound remaining after 30 mins; assay type: ADME, microsome; details: read-out: Stability; how it was run: as §2
[8] = tested on: Hepatitis C virus; assay: Antiviral activity against HCV genotype 1b Con1 infected in human HuH7 cells harboring HCV subgenomic bicistronic replicon after 3 days in presence of 40% human plasma by luciferase reporter gene assay; assay type: functional, cell-based, Hepacivirus hominis; details: genotype 1b Con1, Huh-7, 72 h; how it was run: as §1
[9] = Plasma clearance in Sprague-Dawley rat at 5 mg/kg, iv; assay type: ADME, organism-based
How it was run: (§4)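 Sprague-Dawley rats, n = 3 per experiment; solution in DMSO:PEG400 (1:9, v/v) given IV or oral; 5 mg/kg for both routes, and 30 mg/kg oral; plasma t1/2, Vss, clearance, Cmax, AUC and F% determined.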

[10] = Oral bioavailability in Sprague-Dawley rat at 5 mg/kg; assay type: ADME, organism-based; details: in vivo; how it was run: as §4
[11] = AUC in Sprague-Dawley rat at 5 mg/kg, po; assay type: ADME, organism-based; details: in vivo; how it was run: as §4
[12] = tested on: Hepatitis C virus; assay: Antiviral activity against HCV genotype 1a H77 infected in human HuH7 cells harboring HCV subgenomic bicistronic replicon after 3 days by luciferase reporter gene assay; assay type: functional, cell-based, Hepacivirus hominis; details: genotype 1a H77, Huh-7, 72 h; how it was run: as §1
[13] = Half life in Sprague-Dawley rat at 5 mg/kg, po; assay type: ADME, organism-based; details: in vivo; how it was run: as §4
[14] = Plasma concentration in Sprague-Dawley rat at 5 mg/kg, po up to 8 hrs; assay type: ADME, organism-based; how it was run: as §4
[15] = Ratio of plasma concentration in Sprague-Dawley rat at 5 mg/kg, po to EC50 for HCV genotype 1b Con1 infected in human HuH7 cells harboring HCV subgenomic bicistronic replicon
[16] = tested on: Rattus norvegicus; assay: Time at which plasma concentration stays above HCV genotype 1b Con1 replicon EC50 in Sprague-Dawley rat at 5 mg/kg, po
[17] = tested on: Hepatitis C virus; assay: Antiviral activity against HCV genotype 1a H77 infected in human HuH7 cells harboring HCV subgenomic bicistronic replicon after 3 days in presence of 40% human plasma by luciferase reporter gene assay; assay type: functional, cell-based, Hepacivirus hominis; details: genotype 1a H77, Huh-7, 72 h; how it was run: as §1
[18] = Cmax in Sprague-Dawley rat at 5 mg/kg, po; assay type: ADME, organism-based; parameters: dose 5 mg/kg, route oral; details: in vivo; how it was run: as §4

Structure (SMILES)	EC50 [1] [nM]	remaining at 0.5 h [2] [%]	solubility ([3]; read-out: solubility) [µM]	IC50 [4] [nM]	Papp [5] [×10⁻⁶ cm/s]	IC50 [6] [nM]	remaining at 0.5 h [7] [%]	EC50 [8] [nM]	clearance [9] [mL/min/kg]	bioavailability [10] [%]	AUC [11] [ng·h/mL]	EC50 [12] [nM]	half-life [13] [h]	solubility [3] [µM]	concentration at 8 h [14] [nM]	Ratio [15]	Time [16] [h]	EC50 [17] [nM]	Cmax [18] [ng/mL]
COc1c(C(=O)N(C)c2ccc(NS(C)(=O)=O)cc2)cc(N2CCC(=O)NC2=O)cc1C(C)(C)C	1550	83	> 50	140	0.25	273	64												
COc1c(/C=C(\C)c2ccc([N+](=O)[O-])cc2)cc(N2CCC(=O)NC2=O)cc1C(C)(C)C	12.4	36.5	< 2	4.9	0.58	16.7	18.5	82.8											
COc1c(NC(=O)c2ccc(NS(C)(=O)=O)cc2)cc(N2CCC(=O)NC2=O)cc1C(C)(C)C	29	> 85	32.8 (≈ 16 µg/mL)	8.8	0.22	46	> 85	21											
COc1c(CCc2ccc(NS(C)(=O)=O)cc2)cc(N2CCC(=O)NC2=O)cc1C(C)(C)C	39.1	1.6	18.8 (≈ 8.9 µg/mL)	26.5	4.06	40.3	2.5	91.3											
COc1c(COc2ccc(NS(C)(=O)=O)cc2)cc(N2CCC(=O)NC2=O)cc1C(C)(C)C	53	80	3 (≈ 1.43 µg/mL)	100	7.47	167	> 85	321											
COc1c(/C=C/c2ccc(NS(C)(=O)=O)cc2)cc(-n2cc(F)c(=O)[nH]c2=O)cc1C(C)(C)C	9.6		15.5 (≈ 7.56 µg/mL)					59.4	14.2	52	3120	89	3.7						
COc1c(/C=C/c2ccc(NS(C)(=O)=O)c(F)c2)cc(-n2ccc(=O)[nH]c2=O)cc1C(C)(C)C	2.1		15.5 (≈ 7.56 µg/mL)					5.3	6.33	76	10400	13.8	3.7						
COc1c(CNc2ccc(NS(C)(=O)=O)cc2)cc(N2CCC(=O)NC2=O)cc1C(C)(C)C	522	58	90.8 (≈ 43.1 µg/mL)	80	0.41	270	67												
COc1c(/C=C/c2ccc(NS(C)(=O)=O)cc2)cc(N2CCC(=O)NC2=O)cc1C(C)(C)C	1.1	33.5		0.3	0.92	0.7	48.1	3.1	10.7	18	1520	3.1	2.3	10.3 (≈ 4.86 µg/mL)	> 200	>60	8	50	260
COc1c(C(=O)Nc2ccc(NS(C)(=O)=O)cc2)cc(N2CCC(=O)NC2=O)cc1C(C)(C)C	19	> 85	< 1.5	10.8	0.25	21.7	> 85	22	25		50								
COc1c(C2CC2c2ccc(NS(C)(=O)=O)cc2)cc(N2CCC(=O)NC2=O)cc1C(C)(C)C (stereo unspecified)	56	32.3	18.8 (≈ 9.13 µg/mL)	267	2.8	514	26.5	431											
COc1c(C#Cc2ccc(NS(C)(=O)=O)cc2)cc(N2CCC(=O)NC2=O)cc1C(C)(C)C	3.9	50	2.3 (≈ 1.08 µg/mL)	1.1	0.83	3	35.8	29.8	31.7	14	350		3						60
